In the library only some 1.4% were active in any assay of this set; here they are far more common.
EBNA-1 inh: blocks EBNA-1 binding to DNA; EBNA-1 DNA binding, fluorescence polarization; inhibition, % at 14.8 µM; hit rate 0.34% among 300,000; in the data active means inhibition above about 28%
HCV NS3 hel inh: inhibitors of Hepatitis C virus NS3 helicase | hit rate 0.56% among 290,000 | AID 1800 | NS3 helicase DNA unwinding, Cy5 molecular beacon fluorescence | inhibition, % at 10.9 µM;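 active means inhibition above the mean of all tested compounds plus 3 SD, set per campaign, cut at about 35% in these data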;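 further: 0% = DMSO wells and 100% = thioflavine S control wells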
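Material: hepatitis C virus NS3 helicase domain fragment enzyme; measured by: Cy5 fluorescence, 0 and 60 min reads; control set: DMSO and thioflavine S; incubation: 60 min unwinding reaction at 25 °C after ATP addition; read-out basis: % inhibition from 60/0 min fluorescence ratio, DMSO 0%, thioflavine S 100%; repeats: singlicate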
Fh CTSL1 inh: cathepsin L1 inhibition, PFM18AAP counter-screen | recombinant F. hepatica cathepsin L1, Z-Leu-Arg-MCA fluorescence | inhibition, % at 5.96 µM | hit rate 0.49% among 300,000 | AID 1906;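 active means inhibition above the mean of all tested compounds plus 3 SD, set per screening campaign, cut at about 17% in these data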;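 further: 0% = plate median of test compound wells and 100% = 1 µM Z-Phe-Ala-diazomethylketone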
ZTA DNA inh: ZTA (EBV) inhibition in EBNA-1 counter-screen. ZTA-DNA binding, fluorescence polarization. inhibition, % at 11 µM. hit rate 0.15% among 320,000; in the data active means inhibition above about 33%
Target sequence (P03206 whole entry, looked up): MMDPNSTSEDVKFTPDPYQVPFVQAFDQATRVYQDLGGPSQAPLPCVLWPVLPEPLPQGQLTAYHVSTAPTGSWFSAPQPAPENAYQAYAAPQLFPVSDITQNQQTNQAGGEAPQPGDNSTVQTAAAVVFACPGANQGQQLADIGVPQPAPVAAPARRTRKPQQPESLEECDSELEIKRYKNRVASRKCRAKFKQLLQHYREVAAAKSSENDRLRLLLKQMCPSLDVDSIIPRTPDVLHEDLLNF
EBNA-1 inh conf: EBNA-1 (EBV) inhibition, confirmation; inhibition, % at 14.8 µM; shares compounds with EBNA-1 inh; hit rate 35% among 830; Recombinant EBNA-1 DBD, Cy5-DNA fluorescence polarization;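 active means mean inhibition across replicates above a set limit taken from the earlier primary screen, cut at about 28% in these data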;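 further: plate controls were EBNA-1 protein with DMSO for no effect and wells lacking EBNA-1 for full effect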
ZTA DNA inh trip: blocks Epstein-Barr virus ZTA in triplicate, EBNA-1 counter-screen. inhibition, % at 11.1 µM. shares compounds with EBNA-1 inh. AID 2328. Zta-ZRE DNA binding, Cy5 fluorescence polarization. 830 tested, under 10 active;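 active means mean inhibition over triplicates above a set limit taken from the primary EBNA-1 screen, cut at about 37% in these data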;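 further: purified full length Zta protein with Cy5 labeled ZRE DNA probe; 0% = Zta with DMSO and 100% = wells lacking Zta protein; inhibitors lower polarization by freeing the labeled DNA probe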
An asterisk follows results filed as active; . = no result shown.

SMILES	EBNA-1 inh	HCV NS3 hel inh	Fh CTSL1 inh	ZTA DNA inh	EBNA-1 inh conf	ZTA DNA inh trip
CCCOC(=O)c1cccc(NC(=O)COc2ccc([N+](=O)[O-])cc2)c1	109*	-5	-6	4	7	4
CCOC(=O)CSc1nnc([C@H](Cc2ccccc2)NC(=O)OC(C)(C)C)o1	-5	-2	-1	-6	.	.
CC1CCc2nc3ccc(S(=O)(=O)N4CCC(C(=O)NCc5ccccc5Cl)CC4)cc3c(C(=O)O)c2C1 (centres undefined)	5	3	-5	-13	.	.
Cc1ccccc1NC(=O)c1c(C)[nH]c(=S)c(C#N)c1-c1ccc(Cl)cc1	5	10	2	3	.	.
CC(C)N(C(=O)CSc1nn2c(=O)c(C(C)(C)C)nnc2s1)c1ccccc1	-10	5	6	-6	.	.
COc1ccc(NC(=O)c2cc(-c3cc(C)c(C)cc3O)n[nH]2)c(OC)c1	8	10	2	6	.	.
O=C(COc1ccccc1Cl)NCC(c1cccs1)N1CCOCC1 (centres undefined)	-4	.	2	-5	.	.
Cc1ccc(S(=O)(=O)NCC(=O)OC(C(=O)c2ccccc2)c2ccccc2)cc1 (centres undefined)	1	-16	-43	-9	.	.
COc1ccc(S(=O)(=O)N2CCOCC2)cc1NC(=O)c1ccccc1-c1ccc(C(F)(F)F)cc1	32*	-3	3	-1	37*	14
COc1ccc(S(=O)(=O)NN(C)c2ncc(C(F)(F)F)cc2Cl)cc1	2	-8	0	7	.	.
COc1ccc(C(=O)N2C(=O)c3ccc(N)cc3C2=O)cc1	34*	-6	-1	-11	27	-4
COc1cc(NC(=O)CSc2nc3ccccc3c(=O)n2C)ccc1NC(=O)c1ccco1	40*	0	5	-1	28*	6
CC(=O)NC(=S)Nc1cc(C(F)(F)F)ccc1N1CCOCC1	8	6	2	14	.	.
COc1cc(NC(=O)c2ccc(COCC(F)(F)F)o2)cc(OC)c1OC	10	3	-2	10	.	.
CCc1cc2c(=O)n(Cc3ccco3)c(SCC(=O)NCC3CCCO3)nc2s1 (centres undefined)	-10	2	3	-2	.	.
O=C1Nc2ccccc2C1=Nc1cccc([N+](=O)[O-])c1	5	7	-2	-12	.	.
COC(=O)c1ccc2nc(NC(=O)CCS(=O)(=O)c3ccccc3)sc2c1	44*	4	-9	17	52*	5
Cn1c(N)c(C(=O)COC(=O)CSc2cccc3cccc(Cl)c23)c(=O)n(C)c1=O	32*	5	-14	6	46*	22
O=C(Nc1cc(F)cc(F)c1)c1ccc(NCCc2ccccc2)c([N+](=O)[O-])c1	74*	-3	-1	11	5	7
CCn1c(CSc2nnc3ccccn23)nc2cc(C(=O)O)ccc21	45*	-5	0	30	44*	82*
Cc1c(Cc2ccccc2)c(=O)oc2cc(OCC(=O)NCc3ccccn3)ccc12	-15	-6	-2	8	.	.
NC(=O)c1cc(-c2ccccc2)sc1NC(=O)Cc1ccc(S(=O)(=O)N2CCOCC2)s1	31*	-9	-2	-5	53*	3
CCC(=O)Nc1nnc(SCC(=O)c2ccc3c(c2)Cc2ccccc2-3)s1	31*	-9	0	6	21	1
c1ccc(-c2ccc(C3=Nn4c(nnc4-c4cc(-c5ccccc5)n[nH]4)SC3)cc2)cc1	33*	-3	-2	12	52*	24
COc1ccc(-n2cnnc2SCC(=O)Nc2cc(C)on2)cc1	6	3	-1	-12	.	.
SMILES	EBNA-1 inh	HCV NS3 hel inh	Fh CTSL1 inh	ZTA DNA inh	EBNA-1 inh conf	ZTA DNA inh trip
NC(=O)c1ccccc1Nc1nc(NCCO)nc(N2CCCC2)n1	0	.	5	3	.	.
CC1(C)CN(c2ccc(F)cc2)C1=O	7	-3	1	3	.	.
Cc1onc(-c2c(Cl)cccc2Cl)c1C(=O)NC(=S)Nc1sc2c(c1C(N)=O)CCC(C)C2 (centres undefined)	34*	5	4	15	28*	3
Cc1ccc(NC(=O)CSc2ccc(-c3ccc4c(c3)OCO4)nn2)cc1F	52*	-4	-2	-10	68*	1
COc1cc(C(=O)Oc2ccc(/C=N/NC(=O)c3ccncc3)cc2)cc(OC)c1OC	34*	-2	1	0	-14	-11
C=CCOc1cccc(/C=C/c2nc3ccccc3c(=O)[nH]2)c1	-3	-6	-5	4	.	.
O=C(c1ccc(-n2cncn2)c([N+](=O)[O-])c1)N1CCN(c2cccc(Cl)c2)CC1	6	3	-3	6	.	.
COc1ccc(/C(C)=N\Nc2nc(-c3ccccc3)cc(=O)[nH]2)cc1	42*	-2	-3	8	20	5
Cn1c(=O)c(C(=O)CSc2nnc(Nc3ccccc3)s2)c(N)n(Cc2ccccc2)c1=O	35*	2	0	-3	14	4
CCCCN(CC)CCNC(=O)CN1C(=O)COc2ccc(S(=O)(=O)N3CCCC3)cc21	77*	1	-1	2	-2	-2
CCCc1cc2c(cc1NC(=O)c1ccc(Br)cc1)OCO2	33*	-7	1	-3	0	-8
Cc1ccc(-c2nc3ccccc3[nH]2)cc1NC(=O)c1sc2cc(Cl)ccc2c1Cl	92*	1	1	8	83*	20
Fc1ccc(NC(=S)Nc2cccc3ccccc23)cc1	0	3	-4	7	.	.
CCOc1ccc(NC(=O)C(=O)N/N=C\c2ccc(CNS(=O)(=O)c3ccccc3)o2)cc1	63*	-4	6	-14	58*	-2
CCNc1c(NC(=O)c2cccs2)c(=O)oc2ccccc12	6	1	0	-2	.	.
C=CCn1c(SCC(=O)N2CCOCC2)nc2scc(-c3ccco3)c2c1=O	4	15	5	0	.	.
Cc1nc(Nc2cccc(Cl)c2)c2oc3ccccc3c2n1	29*	-25	4	4	-4	11
NC(=S)N/N=C/c1ccc2ccccc2c1	13	-2	4	-9	.	.
Cc1nc(-c2ccccc2)nc2[nH]c(-c3ccccc3)cc(=O)c12	28*	-9	13	-5	18	-3
CCOc1ccc2noc3c2c1C(=O)c1ccccc1-3	-10	0	2	2	.	.
CC1CCC(C(=O)NC(C(=O)NCCN2CCC(C)CC2)C(C)C)CC1 (centres undefined)	.	8	.	.	.	.
C/C(=N\NC(=O)c1c(Br)cnn1C)c1ccc(NC(=O)c2ccc(F)cc2)cc1	50*	3	1	-12	69*	1
NS(=O)(=O)OCC1CCCCC1	8	14	-2	-4	.	.
CC(=O)CSc1nc(-c2cccs2)c(C#N)c(=O)[nH]1	.	6	.	.	.	.
NS(=O)(=O)c1ccc(NC(=O)COC(=O)/C(=C/c2cccs2)c2cccs2)cc1	64*	-9	2	10	60*	13
